K and IC50 data for 15 molecules are collected here from ChEMBL document CHEMBL1136610, “Dehydrophenylalanine derivatives as VLA-4 integrin antagonists” (Bioorg Med Chem Lett, 2003).

Molecules are shown by their SMILES.

One data set is filed under the species Rattus norvegicus. Kind of data set: Clearance rate constant using isolated perfused rat liver (IPRL) assay. Format: ADME.
Data set [1] has as its target T1, Integrin alpha-4/beta-1 (Homo sapiens, UniProt P05556+P13612). Put plainly: Inhibition of VLA-4 to VCAM-1 binding in Jurkat cell adhesion assay. It is filed as cell-based. The gist of the method:
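Jurkat cells expressing VLA-4 incubated 30 min at 37 °C with test compounds on human 2-domain VCAM-1-Fc, which was immobilised on the plate via anti-human Fc. Plates washed and adherent cells stained with Rose Bengal. Reported as IC50.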

Data set [2] addresses T1, Integrin alpha-4/beta-1. Kind of data set: Inhibition of VLA-4 to VCAM-1 binding. It is filed as protein-complex assay. The gist of the method:
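Test compounds titrated into a solution of 2-domain VCAM-Fc-Ig, then added to assay wells. Buffer: TBS with 1% BSA, 1 mM MnCl2 and 0.1% Tween. Incubated 2 h at room temperature, then washed. Bound VCAM detected with peroxidase-coupled anti-human Fc. Reported as IC50.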

T1 sequence (P05556 whole entry): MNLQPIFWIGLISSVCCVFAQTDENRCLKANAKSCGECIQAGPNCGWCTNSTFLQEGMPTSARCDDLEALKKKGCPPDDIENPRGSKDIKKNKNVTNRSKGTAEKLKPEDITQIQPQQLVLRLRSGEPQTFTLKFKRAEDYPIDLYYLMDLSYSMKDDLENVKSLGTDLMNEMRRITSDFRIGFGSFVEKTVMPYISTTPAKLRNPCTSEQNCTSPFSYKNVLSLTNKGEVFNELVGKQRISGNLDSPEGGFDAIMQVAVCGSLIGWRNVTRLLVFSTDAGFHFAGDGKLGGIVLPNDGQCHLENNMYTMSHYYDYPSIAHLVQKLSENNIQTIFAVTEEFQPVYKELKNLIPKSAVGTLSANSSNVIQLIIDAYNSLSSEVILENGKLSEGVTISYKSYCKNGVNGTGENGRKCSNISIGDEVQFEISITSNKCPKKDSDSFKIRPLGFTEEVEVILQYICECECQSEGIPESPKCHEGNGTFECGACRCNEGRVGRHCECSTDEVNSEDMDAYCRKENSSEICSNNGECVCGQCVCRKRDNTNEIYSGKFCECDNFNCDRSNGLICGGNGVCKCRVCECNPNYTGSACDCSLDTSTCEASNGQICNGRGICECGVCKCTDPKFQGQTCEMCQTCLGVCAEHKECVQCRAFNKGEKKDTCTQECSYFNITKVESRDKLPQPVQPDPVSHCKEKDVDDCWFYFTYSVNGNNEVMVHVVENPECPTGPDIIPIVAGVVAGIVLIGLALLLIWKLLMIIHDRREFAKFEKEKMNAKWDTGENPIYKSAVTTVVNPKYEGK
T1 sequence (P13612 whole entry): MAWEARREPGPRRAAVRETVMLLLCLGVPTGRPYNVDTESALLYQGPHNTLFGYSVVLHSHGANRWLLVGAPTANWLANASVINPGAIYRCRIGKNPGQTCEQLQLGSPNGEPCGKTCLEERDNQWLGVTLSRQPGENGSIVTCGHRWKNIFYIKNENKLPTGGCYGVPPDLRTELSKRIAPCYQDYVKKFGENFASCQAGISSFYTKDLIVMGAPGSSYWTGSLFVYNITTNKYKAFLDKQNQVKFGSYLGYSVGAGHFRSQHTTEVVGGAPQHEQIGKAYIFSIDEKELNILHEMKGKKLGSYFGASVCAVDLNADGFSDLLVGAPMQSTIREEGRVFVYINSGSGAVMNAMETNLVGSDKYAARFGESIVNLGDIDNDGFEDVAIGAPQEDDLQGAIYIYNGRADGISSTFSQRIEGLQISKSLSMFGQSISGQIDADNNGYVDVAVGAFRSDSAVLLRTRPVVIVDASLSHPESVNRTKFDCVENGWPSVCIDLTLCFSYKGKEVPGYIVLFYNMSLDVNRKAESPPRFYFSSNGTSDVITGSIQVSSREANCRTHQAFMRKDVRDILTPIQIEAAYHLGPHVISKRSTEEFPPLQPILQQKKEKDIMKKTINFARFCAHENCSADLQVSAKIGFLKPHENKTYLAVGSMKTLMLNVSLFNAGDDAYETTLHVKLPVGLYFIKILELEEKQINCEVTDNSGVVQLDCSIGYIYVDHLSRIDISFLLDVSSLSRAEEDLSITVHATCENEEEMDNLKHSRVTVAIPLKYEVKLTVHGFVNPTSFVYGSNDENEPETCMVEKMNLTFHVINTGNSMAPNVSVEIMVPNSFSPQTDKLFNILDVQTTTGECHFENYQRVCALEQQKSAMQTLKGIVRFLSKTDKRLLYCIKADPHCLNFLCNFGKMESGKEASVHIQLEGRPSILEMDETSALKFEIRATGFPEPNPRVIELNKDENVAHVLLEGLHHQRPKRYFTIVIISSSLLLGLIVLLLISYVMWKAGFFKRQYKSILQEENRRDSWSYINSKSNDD

Turning to `O=C(O)/C(=C/c1ccc(NC(=O)c2c(Cl)cncc2Cl)cc1)NC(=O)c1cccnc1Cl`, the k in the data set listed under Rattus norvegicus came out at 3.9 h⁻¹. Besides, the IC50 on Integrin alpha-4/beta-1 [1] was 70 nM; at Integrin alpha-4/beta-1 [2], 1.4 nM.

The molecule `O=C(O)C1=Cc2ccc(NC(=O)c3c(Cl)cncc3Cl)cc2NC(c2cccnc2Cl)=N1` returned a k in the data set filed under Rattus norvegicus of 5.3 h⁻¹. Besides, the IC50 at Integrin alpha-4/beta-1 [1] turned out to be 410 nM; at Integrin alpha-4/beta-1 [2], 55 nM.

Take `O=C(O)/C(=C/c1ccc(OCc2c(Cl)cncc2Cl)cc1)NC(=O)c1cccnc1Cl`: the IC50 on Integrin alpha-4/beta-1 [1] was found to be 14000 nM; on Integrin alpha-4/beta-1 [2] it was 140 nM.

`CC(=O)N1CSC[C@@H]1C(=O)N/C(=C\c1ccc(NC(=O)c2c(Cl)cccc2Cl)cc1)C(=O)O` had a k in the data set listed under Rattus norvegicus of 3.9 h⁻¹. The IC50 on Integrin alpha-4/beta-1 [1] was 140 nM; at Integrin alpha-4/beta-1 [2], 5 nM.

`CC(=O)N1CSC[C@@H]1C(=O)N/C(=C/c1ccc(NC(=O)c2c(Cl)cncc2Cl)cc1)C(=O)O` displayed a k in the data set filed under Rattus norvegicus of 1.2 h⁻¹. Moreover, the IC50 on Integrin alpha-4/beta-1 [1] is 200 nM; at Integrin alpha-4/beta-1 [2] it was 60 nM.

In the data set listed under Rattus norvegicus, `CC(=O)N1CSC[C@@H]1C(=O)N/C(=C/c1ccc(NC(=O)c2c(Cl)cccc2Cl)cc1)C(=O)O` registered a k of 0.7 h⁻¹. Also, the concentration for half-maximal inhibition (IC50) came to 29000 nM on Integrin alpha-4/beta-1 [1] and 400 nM on Integrin alpha-4/beta-1 [2].

With `CC(=O)N1CSCC1C(=O)N/C(=C/c1ccc(OCc2c(Cl)cccc2Cl)cc1)C(=O)O` (stereo not drawn), the k in the data set filed under Rattus norvegicus was 0.4 h⁻¹. The IC50 on Integrin alpha-4/beta-1 [1] stood at 83000 nM; at Integrin alpha-4/beta-1 [2], 7400 nM.

For the molecule `CC(C)(C)C(=O)N/C(=C/c1ccc(NC(=O)c2c(Cl)cccc2Cl)cc1)C(=O)O`, the concentration for half-maximal inhibition (IC50) on Integrin alpha-4/beta-1 [1] worked out at 80000 nM; at Integrin alpha-4/beta-1 [2], 2700 nM.

With `CC(=O)N1CSC[C@@H]1C(=O)N/C(=C\c1ccc(NC(=O)c2c(Cl)cncc2Cl)cc1)C(=O)O`, in the data set listed under Rattus norvegicus, the k stood at 4.4 h⁻¹. Moreover, the values for the IC50 on Integrin alpha-4/beta-1 [1] and on Integrin alpha-4/beta-1 [2] were 25 nM and 2 nM, respectively.

As for `CC(=O)N1CSC[C@H]1C(=O)N/C(=C/c1ccc(OCc2ccccc2)cc1)C(=O)O`, the k in the data set filed under Rattus norvegicus was 0.6 h⁻¹. Moreover, the results for the IC50 at Integrin alpha-4/beta-1 [1] and on Integrin alpha-4/beta-1 [2] were 20000 nM and 1500 nM, respectively.

For `O=C(O)/C(=C/c1ccc(OCc2c(Cl)cccc2Cl)cc1)NC(=O)c1cccnc1Cl`, the k in the data set filed under Rattus norvegicus stood at 3.7 h⁻¹. For the same molecule, the IC50 at Integrin alpha-4/beta-1 [1] came to 7100 nM; at Integrin alpha-4/beta-1 [2], 220 nM.

Take `CC(=O)N1CSC[C@@H]1C(=O)N/C(=C\c1ccc(OCc2c(Cl)cccc2Cl)cc1)C(=O)O`: the k in the data set filed under Rattus norvegicus is 4.1 h⁻¹. For the same molecule, the IC50 on Integrin alpha-4/beta-1 [1] amounted to 5000 nM; at Integrin alpha-4/beta-1 [2], 2800 nM.

Consider `O=C(O)/C(=C\c1ccc(NC(=O)c2c(Cl)cncc2Cl)cc1)NC(=O)c1cccnc1Cl`, for which the k in the data set listed under Rattus norvegicus was found to be 1.5 h⁻¹. Further, the IC50 is 8500 nM at Integrin alpha-4/beta-1 [1] and 66 nM at Integrin alpha-4/beta-1 [2].

The molecule `CC(C)(C)C(=O)N/C(=C\c1ccc(NC(=O)c2c(Cl)cccc2Cl)cc1)C(=O)O` had a k in the data set listed under Rattus norvegicus of 4.8 h⁻¹. The IC50 at Integrin alpha-4/beta-1 [1] stood at 3700 nM; on Integrin alpha-4/beta-1 [2] it was 50 nM.

As to `CC(=O)N1CSC[C@H]1C(=O)N/C(=C\c1ccc(OCc2ccccc2)cc1)C(=O)O`, the k in the data set listed under Rattus norvegicus amounted to 3.8 h⁻¹. Further, the concentration for half-maximal inhibition (IC50) at Integrin alpha-4/beta-1 [1] came to 71000 nM; on Integrin alpha-4/beta-1 [2] it was 2200 nM.
